In brackets after ≈: the same amount, converted by molar mass.
Legend:
Assay type in all cases: functional
[1] = test system: Escherichia coli; assay: Antibacterial activity against Escherichia coli ATCC 25922 assessed as bacterial growth inhibition by broth microdilution assay
Outline: (§1)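 Broth microdilution. Bacteria from glycerol stocks were grown overnight on blood agar at 37 °C, then colonies were suspended in TSB and grown to OD600 0.5. Compounds were dissolved in DMSO at 6.4 mg mL−1 (stock) and serially diluted in CAMHB (Mg2+ 12.5, Ca2+ 20 μg mL−1) in polypropylene plates. Inoculum was 10^6 CFU mL−1 final, incubated at 37 °C. MIC = lowest concentration without visible growth; values consistent across at least triplicate experiments.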

[2] = test system: Escherichia coli; assay: Antibacterial activity against Escherichia coli 1313 assessed as bacterial growth inhibition by broth microdilution assay; outline: as §1
[3] = test system: Escherichia coli; assay: Antibacterial activity against multidrug-resistant Escherichia coli NCTC 13846 assessed as bacterial growth inhibition by broth microdilution assay
Outline: (§2)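 Broth microdilution MIC. Strains grown overnight on blood agar at 37 °C, colonies suspended in TSB and grown to OD600 0.5. Compounds dissolved in DMSO (6.4 mg mL−1 stock), diluted serially in CAMHB (12.5 μg mL−1 Mg2+, 20 μg mL−1 Ca2+) on polypropylene plates. Final inoculum 10^6 CFU mL−1, 37 °C under gas-permeable membrane. MIC is the lowest concentration with no visible growth, consistent across at least triplicate experiments.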

[4] = test system: Klebsiella pneumoniae; assay: Antibacterial activity against Klebsiella pneumoniae ATCC 13883 assessed as bacterial growth inhibition by broth microdilution assay; outline: as §1
[5] = test system: Klebsiella pneumoniae; assay: Antibacterial activity against Klebsiella pneumoniae JS-123 assessed as bacterial growth inhibition by broth microdilution assay; outline: as §1
[6] = test system: Klebsiella pneumoniae; assay: Antibacterial activity against Klebsiella pneumoniae NCTC 13443 assessed as bacterial growth inhibition by broth microdilution assay; outline: as §1
[7] = test system: Acinetobacter baumannii; assay: Antibacterial activity against Acinetobacter baumannii ATCC 19606 assessed as bacterial growth inhibition by broth microdilution assay; outline: as §2
[8] = test system: Acinetobacter baumannii; assay: Antibacterial activity against Acinetobacter baumannii ATCC 17978 assessed as bacterial growth inhibition by broth microdilution assay; outline: as §2
[9] = test system: Acinetobacter baumannii; assay: Antibacterial activity against multidrug-resistant Acinetobacter baumannii assessed as bacterial growth inhibition by broth microdilution assay; outline: as §2
[10] = test system: Acinetobacter baumannii; assay: Antibacterial activity against Acinetobacter baumannii 2018-006 assessed as bacterial growth inhibition by broth microdilution assay; outline: as §2
[11] = test system: Pseudomonas aeruginosa; assay: Antibacterial activity against Pseudomonas aeruginosa ATCC 27853 assessed as bacterial growth inhibition by broth microdilution assay; outline: as §1
[12] = test system: Pseudomonas aeruginosa; assay: Antibacterial activity against Pseudomonas aeruginosa NRZ 08418 assessed as bacterial growth inhibition by broth microdilution assay; outline: as §1
[13] = test system: Pseudomonas aeruginosa; assay: Antibacterial activity against Pseudomonas aeruginosa NRZ 03961 assessed as bacterial growth inhibition by broth microdilution assay; outline: as §1

Row | SMILES | MIC [1] [µg/mL] | MIC [2] [µg/mL] | MIC [3] [µg/mL] | MIC [4] [µg/mL] | MIC [5] [µg/mL] | MIC [6] [µg/mL] | MIC [7] [µg/mL] | MIC [8] [µg/mL] | MIC [9] [µg/mL] | MIC [10] [µg/mL] | MIC [11] [µg/mL] | MIC [12] [µg/mL] | MIC [13] [µg/mL]
1 | CC(C)CCSSC[C@@H](N)C(=O)N[C@H](C(=O)NCC(=O)N[C@H]1CCNC(=O)[C@H]([C@@H](C)O)NC(=O)[C@H](CCN)NC(=O)[C@H](CCN)NC(=O)[C@H](CC(C)C)NC(=O)[C@@H](Cc2ccccc2)NC(=O)[C@H](CCN)NC1=O)[C@@H](C)O | 2 (≈ 1.78 µM) | 0.25 (≈ 0.222 µM) | 16 (≈ 14.2 µM) | 0.5 (≈ 0.444 µM) | 0.5 (≈ 0.444 µM) | 0.5 (≈ 0.444 µM) | 0.5 (≈ 0.444 µM) | 0.5 (≈ 0.444 µM) | 0.5 (≈ 0.444 µM) | 0.5 (≈ 0.444 µM) | 4 (≈ 3.55 µM) | 4 (≈ 3.55 µM) | 4 (≈ 3.55 µM)
2 | CC(C)C[C@@H]1NC(=O)[C@@H](Cc2ccccc2)NC(=O)[C@H](CCN)NC(=O)[C@@H](NC(=O)[C@@H](CO)NC(=O)[C@@H](NC(=O)[C@H](N)CSSCc2cccc(Cl)c2)[C@@H](C)O)CCNC(=O)[C@H]([C@@H](C)O)NC(=O)[C@H](CCN)NC(=O)[C@H](CCN)NC1=O | 2 (≈ 1.65 µM) | 0.5 (≈ 0.413 µM) | 8 (≈ 6.61 µM) | 1 (≈ 0.827 µM) | 0.25 (≈ 0.207 µM) | 0.5 (≈ 0.413 µM) | 0.5 (≈ 0.413 µM) | 0.5 (≈ 0.413 µM) | 0.5 (≈ 0.413 µM) | 0.5 (≈ 0.413 µM) | 4 (≈ 3.31 µM) | 4 (≈ 3.31 µM) | 8 (≈ 6.61 µM)
3 | CC(C)C[C@@H]1NC(=O)[C@@H](Cc2ccccc2)NC(=O)[C@H](CCN)NC(=O)[C@@H](NC(=O)[C@@H](CN)NC(=O)[C@@H](NC(=O)[C@H](N)CSSCc2cccc(Cl)c2)[C@@H](C)O)CCNC(=O)[C@H]([C@@H](C)O)NC(=O)[C@H](CCN)NC(=O)[C@H](CCN)NC1=O | 2 (≈ 1.65 µM) | 0.5 (≈ 0.414 µM) | 16 (≈ 13.2 µM) | 0.5 (≈ 0.414 µM) | 2 (≈ 1.65 µM) | 8 (≈ 6.62 µM) | 0.5 (≈ 0.414 µM) | 0.5 (≈ 0.414 µM) | 0.5 (≈ 0.414 µM) | 0.5 (≈ 0.414 µM) | 1 (≈ 0.827 µM) | 0.5 (≈ 0.414 µM) | 2 (≈ 1.65 µM)
4 | CC(C)C[C@@H]1NC(=O)[C@@H](Cc2ccccc2)NC(=O)[C@H](CCN)NC(=O)[C@@H](NC(=O)[C@H](CN)NC(=O)[C@@H](NC(=O)[C@H](N)CSSCCC2CCCCC2)[C@@H](C)O)CCNC(=O)[C@H]([C@@H](C)O)NC(=O)[C@H](CCN)NC(=O)[C@H](CCN)NC1=O | 1 (≈ 0.837 µM) | 0.5 (≈ 0.419 µM) | 2 (≈ 1.67 µM) | 1 (≈ 0.837 µM) | 0.5 (≈ 0.419 µM) | 1 (≈ 0.837 µM) | 0.5 (≈ 0.419 µM) | 1 (≈ 0.837 µM) | 1 (≈ 0.837 µM) | 0.5 (≈ 0.419 µM) | 2 (≈ 1.67 µM) | 2 (≈ 1.67 µM) | 2 (≈ 1.67 µM)
5 | CC(C)C[C@@H]1NC(=O)[C@@H](Cc2ccccc2)NC(=O)[C@H](CCN)NC(=O)[C@@H](NC(=O)[C@@H](CCN)NC(=O)[C@@H](NC(=O)[C@H](N)CSSCc2cccc(Cl)c2)[C@@H](C)O)CCNC(=O)[C@H]([C@@H](C)O)NC(=O)[C@H](CCN)NC(=O)[C@H](CCN)NC1=O | 2 (≈ 1.64 µM) | 0.5 (≈ 0.409 µM) | 4 (≈ 3.27 µM) | 1 (≈ 0.818 µM) | 0.5 (≈ 0.409 µM) | 0.5 (≈ 0.409 µM) | 0.5 (≈ 0.409 µM) | 1 (≈ 0.818 µM) | 1 (≈ 0.818 µM) | 0.5 (≈ 0.409 µM) | 2 (≈ 1.64 µM) | 2 (≈ 1.64 µM) | 2 (≈ 1.64 µM)
6 | CC(C)CCSSC[C@@H](N)C(=O)N[C@H](C(=O)N[C@H](CN)C(=O)N[C@H]1CCNC(=O)[C@H]([C@@H](C)O)NC(=O)[C@H](CCN)NC(=O)[C@H](CCN)NC(=O)[C@H](CC(C)C)NC(=O)[C@@H](Cc2ccccc2)NC(=O)[C@H](CCN)NC1=O)[C@@H](C)O | 2 (≈ 1.73 µM) | 0.5 (≈ 0.433 µM) | 8 (≈ 6.93 µM) | 0.5 (≈ 0.433 µM) | 0.5 (≈ 0.433 µM) | 0.5 (≈ 0.433 µM) | 0.25 (≈ 0.217 µM) | 0.25 (≈ 0.217 µM) | 0.25 (≈ 0.217 µM) | 0.25 (≈ 0.217 µM) | 1 (≈ 0.866 µM) | 4 (≈ 3.46 µM) | 2 (≈ 1.73 µM)
7 | CC(C)C[C@@H]1NC(=O)[C@@H](Cc2ccccc2)NC(=O)[C@H](CCN)NC(=O)[C@@H](NC(=O)[C@@H](CN)NC(=O)[C@@H](NC(=O)[C@H](N)CSSCCC2CCCCC2)[C@@H](C)O)CCNC(=O)[C@H]([C@@H](C)O)NC(=O)[C@H](CCN)NC(=O)[C@H](CCN)NC1=O | 2 (≈ 1.67 µM) | 0.5 (≈ 0.419 µM) | 4 (≈ 3.35 µM) | 1 (≈ 0.837 µM) | 1 (≈ 0.837 µM) | 1 (≈ 0.837 µM) | 0.5 (≈ 0.419 µM) | 1 (≈ 0.837 µM) | 1 (≈ 0.837 µM) | 0.5 (≈ 0.419 µM) | 2 (≈ 1.67 µM) | 2 (≈ 1.67 µM) | 2 (≈ 1.67 µM)
8 | CC(C)C[C@@H]1NC(=O)[C@@H](Cc2ccccc2)NC(=O)[C@H](CCN)NC(=O)[C@@H](NC(=O)CNC(=O)[C@@H](NC(=O)[C@H](N)CSSCc2cccc(Cl)c2)[C@@H](C)O)CCNC(=O)[C@H]([C@@H](C)O)NC(=O)[C@H](CCN)NC(=O)[C@H](CCN)NC1=O | 2 (≈ 1.7 µM) | 0.25 (≈ 0.212 µM) | 8 (≈ 6.78 µM) | 1 (≈ 0.848 µM) | 0.5 (≈ 0.424 µM) | 0.5 (≈ 0.424 µM) | 1 (≈ 0.848 µM) | 1 (≈ 0.848 µM) | 1 (≈ 0.848 µM) | 1 (≈ 0.848 µM) | 4 (≈ 3.39 µM) | 4 (≈ 3.39 µM) | 4 (≈ 3.39 µM)
9 | CC(C)CCSSC[C@@H](N)C(=O)N[C@H](C(=O)N[C@H](CO)C(=O)N[C@H]1CCNC(=O)[C@H]([C@@H](C)O)NC(=O)[C@H](CCN)NC(=O)[C@H](CCN)NC(=O)[C@H](CC(C)C)NC(=O)[C@@H](Cc2ccccc2)NC(=O)[C@H](CCN)NC1=O)[C@@H](C)O | 2 (≈ 1.73 µM) | 0.5 (≈ 0.433 µM) | 16 (≈ 13.8 µM) | 0.5 (≈ 0.433 µM) | 0.5 (≈ 0.433 µM) | 1 (≈ 0.865 µM) | 0.25 (≈ 0.216 µM) | 0.25 (≈ 0.216 µM) | 0.5 (≈ 0.433 µM) | 0.5 (≈ 0.433 µM) | 4 (≈ 3.46 µM) | 8 (≈ 6.92 µM) | 8 (≈ 6.92 µM)

From ChEMBL document CHEMBL5356951, “Semisynthetic polymyxins with potent antibacterial activity and reduced kidney cell toxicity” (RSC Med Chem, 2023)
